These results are taken from ChEMBL document CHEMBL1777667, “Synthesis and antibacterial activity of some binaphthyl-supported macrocycles containing a cationic amino acid” (2011).

Structures are written as SMILES. Converted amounts (≈) assume the structure as drawn. A value given as a limit tells only on which side of the number the result lay.

The first experiment deals with Staphylococcus aureus. The experiment in a line: Antibacterial activity against Staphylococcus aureus ATCC 6538P by two fold dilution method. The format is functional.
Conditions: not given
In short, it runs like this: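 Compounds dissolved in 10% methanol/water as stock, diluted in water, then serially twofold-diluted in LB across eight wells in triplicate. Overnight (14 h) LB culture grown at 37 °C, diluted 1 in 1,000 and added to wells. Media-only, no-compound and vancomycin controls were run. Operator was blinded. MIC read by eye as the concentration next to the first well of obvious growth.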
`COC(=O)[C@@H]1CC=CCc2cc3ccccc3c(c2OC)-c2c(OC)c(cc3ccccc23)CC(NC(C)=O)C(=O)N[C@H](CCCCN)C(=O)N1.Cl` (mixture of isomers; 1): the MIC came to 16 µg/mL.

Turning to `COC(=O)[C@@H]1CC=CCc2cc3ccccc3c(c2OC)-c2c(OC)c(cc3ccccc23)CC(NC(C)=O)C(=O)N[C@H](CCCCN)C(=O)N1.Cl` (mixture of isomers; 21), the MIC is 62 µg/mL.

Compound `COC(=O)[C@@H]1C/C=C/Cc2cc3ccccc3c(c2OC)-c2c(OC)c(cc3ccccc23)CC(NC(C)=O)C(=O)N[C@H](CCCNC(=N)N)C(=O)N1.Cl` (mixture of isomers; 24) yielded an MIC of 62 µg/mL.

`COC(=O)[C@@H]1CC=CCc2cc3ccccc3c(c2OC)-c2c(OC)c(cc3ccccc23)CC(NC(C)=O)C(=O)N[C@H](CCCCN)C(=O)N1.Cl` (mixture of isomers; 25) gave a minimum inhibitory concentration (MIC) of 31 µg/mL.

Compound `COC(=O)[C@@H]1CC=CCc2cc3ccccc3c(c2OC)-c2c(OC)c(cc3ccccc23)CC(NC(C)=O)C(=O)N[C@H](CCCCN)C(=O)N1.Cl` (mixture of isomers; 26) gave an MIC of 8 µg/mL.

The experiment is the same for the next values; noted with them: Staphylococcus aureus, ATCC 6538P; read-out: MIC.
On to `C=CCc1cc2ccccc2c(-c2c(OC)c(CC(NC(C)=O)C(=O)N[C@H](CCCNC(=N)N)C(=O)N[C@@H](CC=C)C(=O)OC)cc3ccccc23)c1OC` (some centres not stated), for which the MIC was 4 µg/mL (≈ 5.33 µM).

Take `C=CCc1cc2ccccc2c(-c2c(OC)c(CC(NC(C)=O)C(=O)N[C@@H](CCCNC(=N)N)C(=O)N[C@@H](CC=C)C(=O)OC)cc3ccccc23)c1OC` (some centres not stated): the MIC worked out at 4 µg/mL (≈ 5.33 µM).

`COC(=O)[C@@H]1C/C=C/Cc2cc3ccccc3c(c2OC)-c2c(OC)c(cc3ccccc23)CC(NC(C)=O)C(=O)N[C@H](CCCCNC(=O)OC(C)(C)C)C(=O)N1` (mixture of isomers): the MIC is above 250 µg/mL.

`COC(=O)[C@@H]1C/C=C/Cc2cc3ccccc3c(c2OC)-c2c(OC)c(cc3ccccc23)CC(NC(C)=O)C(=O)N[C@H](CCCNC(=N)NS(=O)(=O)c2c(C)c(C)c3c(c2C)CCC(C)(C)O3)C(=O)N1` (mixture of isomers): the minimum inhibitory concentration (MIC) is 31 µg/mL.

For the compound `COC(=O)[C@@H]1C/C=C/Cc2cc3ccccc3c(c2OC)-c2c(OC)c(cc3ccccc23)CC(NC(C)=O)C(=O)N[C@@H](CCCCNC(=O)OCC2c3ccccc3-c3ccccc32)C(=O)N1` (mixture of isomers), the MIC was above 250 µg/mL.

For the compound `COC(=O)[C@@H]1C/C=C/Cc2cc3ccccc3c(c2OC)-c2c(OC)c(cc3ccccc23)CC(NC(C)=O)C(=O)N[C@@H](C)C(=O)N[C@@H](CCCCN)C(=O)N1.Cl` (mixture of isomers), the MIC is above 250 µg/mL.

Regarding `COC(=O)[C@@H]1C/C=C/Cc2cc3ccccc3c(c2OC)-c2c(OC)c(cc3ccccc23)CC(NC(C)=O)C(=O)N[C@H](CCCNC(=N)N)C(=O)N1.Cl` (mixture of isomers; 22), the MIC stood at 62 µg/mL.
